Experimental data as given in ChEMBL document CHEMBL3351368, “Biphenyl-4-carboxylic acid [2-(1H-indol-3-yl)-ethyl]-methylamide (CA224), a nonplanar analogue of fascaplysin, inhibits Cdk4 and tubulin polymerization: evaluation of in vitro and in vivo anticancer activity” (J Med Chem, 2014).
In brackets after ≈: the same amount, converted by molar mass. Activity calls are given as the source filed them.

Key:
Tubulin (Homo sapiens) [1] = target: T1, Tubulin (Homo sapiens) (UniProt P68371+Q9H4B7+P0DPH7+P68366+Q13509+Q71U36+P04350+Q3ZCM7+P07437+P68363+Q9BQE3+Q6PEY2+Q13885+Q9BVA1+Q9BUF5); assay: Inhibition of tubulin polymerization in p53+, pRb+ human A549 cells assessed as paclitaxel-mediated polymerization treated simultaneously measured after 30 mins by Western blot analysis; assay type: cell-based
MiaPaCa = assay: Effect on p53 level in p53His273 mutant, pRb+ human MiaPaCa cells at IC50 concentration after 48 hrs by Western blot analysis; assay type: functional
[2] = Growth inhibition of mouse BNL-CL2 cells after 48 hrs by MTT assay; assay type: functional, cell-based; settings: BNL CL.2, 48 h
Outline: (§1)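 MTT cell proliferation assay. IC50 (µM) was defined as the concentration giving 50% inhibition of cell growth.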

NCI-H460 = assay: Induction of apoptosis in p53+, pRb+ human NCI-H460 cells assessed as fragmented nuclei/distrupted cell membrane after 24 hrs by DAPI staining-based flow cytometry; assay type: functional
[3] = Solubility in simulated intestinal fluid; assay type: ADME
CYP2C9 = CYP2C9 (Homo sapiens, UniProt P11712); assay: Inhibition of human recombinant CYP2C9 at 10 uM; assay type: ADME
NCI-H358 [4] = assay: Growth inhibition of p53 null, pRb null human NCI-H358 cells after 48 hrs by MTT assay; assay type: functional, cell-based; settings: NCI-H358, 48 h; outline: as §1
[5] = target: Dual specificity mitogen-activated protein kinase kinase 1 (Homo sapiens) (UniProt Q02750); assay: Inhibition of human MEK1 assessed as enzyme activity at 10 uM
Tubulin (Homo sapiens) [6] = target: T1, Tubulin (Homo sapiens); assay: Inhibition of tubulin (unknown origin) polymerization assessed as decrease in Vmax measured at 2.5 uM by spectrophotometry; assay type: protein-complex assay
Outline: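 Purified tubulin polymerisation followed as absorbance increase over about 4000 s. Vmax (mOD/min) is taken as the read-out, with final polymer mass also noted. Compound is tested at 2.5, 5, 10 and 25 µM alongside untreated control, paclitaxel 10 µM (enhancer) and nocodazole 10 µM (inhibitor). Curves are the average of three independent experiments.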

[7] = Growth inhibition of p53+, pRb+ human NCI-H460 cells after 48 hrs by MTT assay; assay type: functional, cell-based; settings: NCI-H460, 48 h; outline: as §1
A549 = assay: Reduction cyclin B1 level in p53+, pRb+ human A549 cells at IC50 concentration after 24 hrs by Western blot analysis
[8] = target: Cyclin-dependent kinase 1/cyclin B1 (Homo sapiens, UniProt P06493); assay: Binding affinity to human CDK1/cyclinB1; assay type: protein-complex assay
[9] = Clearance in BALB/c mouse at 1 mg/kg, iv; assay type: ADME, organism-based; parameters: dose 1 mg/kg, route intravenous; settings: in vivo
Outline: (§2)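 BALB/c mice given a single dose of 1.0 mg/kg IV or 10 mg/kg orally; plasma concentration followed over time and pharmacokinetic parameters derived from the time-concentration profile.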

NCI-H1299 = assay: Cell cycle arrest in human NCI-H1299 cells assessed as accumulation of cells at G0/G1 phase at IC50 concentration after 24 hrs by flow cytometry (reference value: 56%); assay type: functional
NCI-H358 [10] = assay: Cell cycle arrest in human NCI-H358 cells assessed as accumulation of cells at S phase at IC50 concentration after 18 hrs by flow cytometry in presence of […] uM hydroxyurea for 18 hrs (reference value: 12%); assay type: functional
[11] = Oral bioavailability in BALB/c mouse at 10 mg/kg; assay type: ADME, organism-based; settings: in vivo; outline: as §2

Chain of Dual specificity mitogen-activated protein kinase kinase 1 (Homo sapiens) (Q02750 whole entry): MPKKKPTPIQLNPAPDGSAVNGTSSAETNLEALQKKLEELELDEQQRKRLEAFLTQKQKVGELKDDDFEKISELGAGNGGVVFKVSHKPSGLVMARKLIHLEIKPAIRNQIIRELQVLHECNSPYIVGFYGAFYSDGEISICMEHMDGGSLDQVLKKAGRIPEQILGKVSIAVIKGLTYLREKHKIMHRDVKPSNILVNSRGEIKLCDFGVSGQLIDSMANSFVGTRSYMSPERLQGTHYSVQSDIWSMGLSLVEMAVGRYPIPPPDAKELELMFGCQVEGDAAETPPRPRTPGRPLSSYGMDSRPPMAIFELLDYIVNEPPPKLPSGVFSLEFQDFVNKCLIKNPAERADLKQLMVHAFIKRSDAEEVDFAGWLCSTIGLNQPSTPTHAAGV
Chain of CYP2C9 (P11712 whole entry): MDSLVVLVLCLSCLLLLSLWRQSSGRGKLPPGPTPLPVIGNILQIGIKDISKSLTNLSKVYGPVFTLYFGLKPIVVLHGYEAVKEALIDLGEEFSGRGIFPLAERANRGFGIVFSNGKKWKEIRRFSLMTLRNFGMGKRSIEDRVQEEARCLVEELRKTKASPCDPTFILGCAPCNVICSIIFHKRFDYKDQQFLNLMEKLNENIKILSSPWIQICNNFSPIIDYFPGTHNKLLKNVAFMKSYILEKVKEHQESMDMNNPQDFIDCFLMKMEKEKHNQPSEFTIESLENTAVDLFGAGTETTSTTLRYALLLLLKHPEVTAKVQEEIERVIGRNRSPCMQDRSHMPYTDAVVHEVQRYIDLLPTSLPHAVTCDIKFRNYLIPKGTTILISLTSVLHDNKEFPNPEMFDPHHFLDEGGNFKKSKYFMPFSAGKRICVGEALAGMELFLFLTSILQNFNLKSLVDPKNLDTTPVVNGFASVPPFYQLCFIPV
Chain of Cyclin-dependent kinase 1/cyclin B1 (P06493 whole entry): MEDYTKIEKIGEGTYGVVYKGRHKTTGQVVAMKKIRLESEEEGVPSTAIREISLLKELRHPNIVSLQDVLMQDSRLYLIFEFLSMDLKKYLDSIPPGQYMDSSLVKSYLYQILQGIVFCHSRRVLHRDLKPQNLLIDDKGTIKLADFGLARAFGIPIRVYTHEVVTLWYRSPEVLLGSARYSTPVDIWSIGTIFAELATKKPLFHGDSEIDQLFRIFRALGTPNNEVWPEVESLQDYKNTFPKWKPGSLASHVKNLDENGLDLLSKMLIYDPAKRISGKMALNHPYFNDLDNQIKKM
Chain of Cyclin-dependent kinase 1/cyclin B1 (P14635 whole entry, further chain): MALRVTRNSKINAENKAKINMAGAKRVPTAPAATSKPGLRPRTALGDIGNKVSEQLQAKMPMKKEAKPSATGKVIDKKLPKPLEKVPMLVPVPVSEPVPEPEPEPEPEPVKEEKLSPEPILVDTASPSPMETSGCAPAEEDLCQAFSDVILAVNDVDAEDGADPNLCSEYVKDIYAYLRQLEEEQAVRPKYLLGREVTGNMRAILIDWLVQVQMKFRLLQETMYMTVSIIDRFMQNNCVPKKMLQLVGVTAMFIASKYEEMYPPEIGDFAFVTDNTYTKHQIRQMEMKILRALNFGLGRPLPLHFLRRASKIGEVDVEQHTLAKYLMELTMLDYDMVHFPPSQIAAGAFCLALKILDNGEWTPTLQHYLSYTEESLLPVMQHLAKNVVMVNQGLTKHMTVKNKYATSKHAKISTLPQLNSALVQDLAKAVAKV

CN(CCc1c[nH]c2ccccc12)C(=O)c1ccc(-c2ccccc2)cc1
inhibition (Tubulin (Homo sapiens) [1]): Dose-dependent effect
Activity (MiaPaCa): inactive
IC50 [2]: 2.6 µM
Activity (NCI-H460): Dose-dependent effect
solubility [3]: 5 µg/mL (≈ 14.1 µM)
inhibition at 10 µM (CYP2C9): 51%
IC50 (NCI-H358 [4]): 2.2 µM
inhibition [5]: inactive
Activity (milli optical density/minute) (Tubulin (Homo sapiens) [6]): 6.2
IC50 [7]: 2 µM
inhibition (A549): Active
IC50 [8]: > 500 µM
clearance [9]: 5.3 L/h/kg
Activity (NCI-H1299): 22%
Activity (NCI-H358 [10]): 10%
bioavailability [11]: 9.6%
